Test results taken from ChEMBL document CHEMBL1131478 (J Med Chem, 1998).

Legend:
[1] = Maximum plasma concentration (Cmax) after p.o. administration of 200 mg/kg in mice; format: ADME, organism-based; parameters: dose 200 mg/kg, route oral; details: mouse, po
Procedure, shortened: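 Single 200 mg/kg oral dose in mice, given in 0.5% methyl cellulose. Blood drawn at various time points. Plasma drug extracted with CH3CN and quantified by reverse-phase C18 HPLC using a CH3CN gradient with 0.1% TFA. Peak plasma level taken as Cmax.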

[2] = molecular target: Angiotensin-converting enzyme (Homo sapiens, UniProt P12821); assay: Inhibitory activity against Angiotensin I converting enzyme
Sequence of Angiotensin-converting enzyme (P12821 whole entry): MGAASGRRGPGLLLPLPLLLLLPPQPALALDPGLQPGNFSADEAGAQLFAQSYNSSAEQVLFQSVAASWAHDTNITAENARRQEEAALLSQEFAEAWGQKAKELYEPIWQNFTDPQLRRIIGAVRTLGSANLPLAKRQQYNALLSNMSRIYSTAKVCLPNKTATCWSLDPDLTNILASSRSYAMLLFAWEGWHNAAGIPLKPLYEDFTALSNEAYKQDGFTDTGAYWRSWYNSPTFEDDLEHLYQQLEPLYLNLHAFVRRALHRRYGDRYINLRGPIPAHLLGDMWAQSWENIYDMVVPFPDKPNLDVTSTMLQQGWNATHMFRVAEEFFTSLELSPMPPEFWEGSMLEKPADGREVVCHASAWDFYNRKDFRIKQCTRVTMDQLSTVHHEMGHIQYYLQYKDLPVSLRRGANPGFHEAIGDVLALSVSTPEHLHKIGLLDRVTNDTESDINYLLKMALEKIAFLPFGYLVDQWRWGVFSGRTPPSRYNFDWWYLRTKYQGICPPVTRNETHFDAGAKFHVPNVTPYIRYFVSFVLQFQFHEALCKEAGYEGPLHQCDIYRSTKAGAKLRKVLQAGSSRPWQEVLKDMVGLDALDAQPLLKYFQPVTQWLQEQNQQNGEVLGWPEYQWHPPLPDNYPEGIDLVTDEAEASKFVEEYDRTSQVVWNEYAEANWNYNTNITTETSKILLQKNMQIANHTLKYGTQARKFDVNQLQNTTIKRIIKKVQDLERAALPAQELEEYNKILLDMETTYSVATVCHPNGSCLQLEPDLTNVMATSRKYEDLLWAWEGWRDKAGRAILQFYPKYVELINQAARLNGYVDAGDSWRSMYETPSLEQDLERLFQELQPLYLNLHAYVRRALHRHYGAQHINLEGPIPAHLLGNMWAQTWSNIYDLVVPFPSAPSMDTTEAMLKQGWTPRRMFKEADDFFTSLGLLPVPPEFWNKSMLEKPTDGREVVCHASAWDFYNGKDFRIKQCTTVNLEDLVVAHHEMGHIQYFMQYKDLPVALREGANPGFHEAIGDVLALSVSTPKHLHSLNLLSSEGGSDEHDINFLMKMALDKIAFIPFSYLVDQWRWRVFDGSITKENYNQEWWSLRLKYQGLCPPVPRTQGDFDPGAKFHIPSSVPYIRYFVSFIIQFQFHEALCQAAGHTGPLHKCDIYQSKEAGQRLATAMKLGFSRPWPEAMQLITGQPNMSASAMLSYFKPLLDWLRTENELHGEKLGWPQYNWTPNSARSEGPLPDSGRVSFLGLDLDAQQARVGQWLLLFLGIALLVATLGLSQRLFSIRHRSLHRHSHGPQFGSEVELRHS

[3] = molecular target: T1, Endothelin-converting enzyme 1 (Homo sapiens, UniProt P42892); assay: Inhibitory activity against Endothelin-converting enzyme (ECE)
T1 sequence (P42892 whole entry): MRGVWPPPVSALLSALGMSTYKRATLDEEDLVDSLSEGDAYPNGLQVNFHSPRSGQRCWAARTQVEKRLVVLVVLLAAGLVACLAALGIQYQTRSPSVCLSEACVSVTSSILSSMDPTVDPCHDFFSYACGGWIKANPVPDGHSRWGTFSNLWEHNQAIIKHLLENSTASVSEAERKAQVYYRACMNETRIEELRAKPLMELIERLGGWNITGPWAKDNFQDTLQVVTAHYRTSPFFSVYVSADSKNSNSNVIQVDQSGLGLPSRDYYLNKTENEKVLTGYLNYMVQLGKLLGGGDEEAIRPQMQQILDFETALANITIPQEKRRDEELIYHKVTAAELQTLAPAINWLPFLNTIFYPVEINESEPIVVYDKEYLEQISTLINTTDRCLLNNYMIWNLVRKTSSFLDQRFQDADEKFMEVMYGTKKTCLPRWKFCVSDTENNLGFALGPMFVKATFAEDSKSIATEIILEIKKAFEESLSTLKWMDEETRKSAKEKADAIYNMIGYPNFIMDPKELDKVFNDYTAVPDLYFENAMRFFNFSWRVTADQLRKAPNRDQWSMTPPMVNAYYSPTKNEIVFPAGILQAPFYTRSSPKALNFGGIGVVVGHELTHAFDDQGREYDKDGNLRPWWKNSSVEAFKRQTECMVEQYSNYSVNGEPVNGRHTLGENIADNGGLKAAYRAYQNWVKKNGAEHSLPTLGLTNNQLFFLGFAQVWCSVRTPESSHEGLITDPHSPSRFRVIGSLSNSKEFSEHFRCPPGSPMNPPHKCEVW

Matrilysin = molecular target: T2, Matrilysin (Homo sapiens, UniProt P09237); assay: Inhibitory activity against Matrix metalloprotease-7
T2 sequence (P09237 whole entry): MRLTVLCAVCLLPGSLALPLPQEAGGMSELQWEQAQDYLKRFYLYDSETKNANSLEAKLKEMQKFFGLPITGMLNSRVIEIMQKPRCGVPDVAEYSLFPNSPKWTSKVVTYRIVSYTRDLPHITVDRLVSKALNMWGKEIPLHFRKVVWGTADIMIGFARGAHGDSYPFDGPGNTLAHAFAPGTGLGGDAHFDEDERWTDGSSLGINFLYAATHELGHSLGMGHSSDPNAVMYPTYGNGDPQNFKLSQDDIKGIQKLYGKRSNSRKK

[4] = molecular target: Matrix metalloproteinase-9 (Homo sapiens, UniProt P14780); assay: Inhibitory activity against human gelatinase B (Matrix metalloprotease-9)
Sequence of Matrix metalloproteinase-9 (P14780 whole entry): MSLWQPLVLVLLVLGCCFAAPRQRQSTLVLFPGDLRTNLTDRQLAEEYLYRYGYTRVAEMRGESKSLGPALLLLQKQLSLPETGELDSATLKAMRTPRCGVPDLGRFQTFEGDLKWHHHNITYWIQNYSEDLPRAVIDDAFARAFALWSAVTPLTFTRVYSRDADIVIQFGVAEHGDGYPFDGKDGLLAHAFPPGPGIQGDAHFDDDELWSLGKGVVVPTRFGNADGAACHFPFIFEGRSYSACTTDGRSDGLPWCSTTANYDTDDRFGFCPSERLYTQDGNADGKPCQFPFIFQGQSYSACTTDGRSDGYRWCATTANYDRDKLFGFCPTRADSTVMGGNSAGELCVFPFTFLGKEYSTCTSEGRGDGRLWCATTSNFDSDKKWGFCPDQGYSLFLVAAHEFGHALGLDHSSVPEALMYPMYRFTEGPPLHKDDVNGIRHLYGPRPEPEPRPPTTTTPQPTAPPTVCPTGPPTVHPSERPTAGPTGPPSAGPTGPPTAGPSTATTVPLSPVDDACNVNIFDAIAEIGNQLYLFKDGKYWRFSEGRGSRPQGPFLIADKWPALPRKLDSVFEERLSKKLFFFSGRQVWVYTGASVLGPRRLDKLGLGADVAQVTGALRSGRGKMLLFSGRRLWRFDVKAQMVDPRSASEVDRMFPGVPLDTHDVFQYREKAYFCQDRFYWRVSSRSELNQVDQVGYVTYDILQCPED

Stromelysin-1 = Stromelysin-1 (Homo sapiens, UniProt P08254); assay: Inhibitory activity against Matrix metalloprotease-3
Sequence of Stromelysin-1 (P08254 whole entry): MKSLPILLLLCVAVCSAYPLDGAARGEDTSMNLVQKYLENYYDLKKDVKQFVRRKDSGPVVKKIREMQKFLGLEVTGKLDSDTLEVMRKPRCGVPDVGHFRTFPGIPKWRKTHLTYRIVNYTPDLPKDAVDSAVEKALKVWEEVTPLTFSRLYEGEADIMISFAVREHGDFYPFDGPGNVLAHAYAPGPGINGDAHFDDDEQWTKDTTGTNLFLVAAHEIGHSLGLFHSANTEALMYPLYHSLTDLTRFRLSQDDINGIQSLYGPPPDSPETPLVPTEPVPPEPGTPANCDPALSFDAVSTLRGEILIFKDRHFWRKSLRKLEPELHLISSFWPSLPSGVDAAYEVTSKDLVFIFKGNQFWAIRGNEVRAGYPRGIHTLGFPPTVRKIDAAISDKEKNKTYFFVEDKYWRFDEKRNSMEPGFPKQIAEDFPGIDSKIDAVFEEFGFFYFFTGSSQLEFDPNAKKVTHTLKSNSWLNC
Procedure, shortened: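 Enzyme and DMSO inhibitor were preincubated 30 min at room temperature in 50 mM Tris-Cl/10 mM CaCl2/0.2 M NaCl/0.02% NaN3/0.05% Brij-35, pH 7.5. Substrate MOAc-Arg-Pro-Lys-Pro-Val-Glu-Nva-Trp-Arg-Lys(Dnp)NH2 (added as 25 μM solution) then reacted 90 min.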

[5] = molecular target: 72 kDa type IV collagenase (Homo sapiens, UniProt P08253); assay: Inhibitory activity against human gelatinase A (matrix metalloprotease-2 MMP2)
Sequence of 72 kDa type IV collagenase (P08253 whole entry): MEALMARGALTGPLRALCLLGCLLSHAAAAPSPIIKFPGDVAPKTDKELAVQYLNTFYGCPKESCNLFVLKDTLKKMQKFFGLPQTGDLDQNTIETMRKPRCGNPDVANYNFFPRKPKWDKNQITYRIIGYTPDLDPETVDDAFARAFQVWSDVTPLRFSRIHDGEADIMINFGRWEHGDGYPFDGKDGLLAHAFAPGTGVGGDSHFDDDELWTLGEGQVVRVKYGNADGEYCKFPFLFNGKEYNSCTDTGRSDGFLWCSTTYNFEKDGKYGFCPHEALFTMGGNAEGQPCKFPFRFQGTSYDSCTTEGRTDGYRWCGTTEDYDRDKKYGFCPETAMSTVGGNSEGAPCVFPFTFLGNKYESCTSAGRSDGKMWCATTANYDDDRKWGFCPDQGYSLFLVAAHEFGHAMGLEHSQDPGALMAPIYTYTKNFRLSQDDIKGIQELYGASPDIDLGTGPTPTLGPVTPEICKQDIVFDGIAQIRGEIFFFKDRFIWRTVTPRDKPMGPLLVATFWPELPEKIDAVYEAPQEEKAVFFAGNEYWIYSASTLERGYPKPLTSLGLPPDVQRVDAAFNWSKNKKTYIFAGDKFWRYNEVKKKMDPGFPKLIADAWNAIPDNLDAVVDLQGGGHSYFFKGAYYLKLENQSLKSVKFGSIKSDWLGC

Interstitial collagenase = molecular target: T3, Interstitial collagenase (Homo sapiens, UniProt P03956); assay: Inhibitory activity against Matrix metalloprotease-1
T3 sequence (P03956 whole entry): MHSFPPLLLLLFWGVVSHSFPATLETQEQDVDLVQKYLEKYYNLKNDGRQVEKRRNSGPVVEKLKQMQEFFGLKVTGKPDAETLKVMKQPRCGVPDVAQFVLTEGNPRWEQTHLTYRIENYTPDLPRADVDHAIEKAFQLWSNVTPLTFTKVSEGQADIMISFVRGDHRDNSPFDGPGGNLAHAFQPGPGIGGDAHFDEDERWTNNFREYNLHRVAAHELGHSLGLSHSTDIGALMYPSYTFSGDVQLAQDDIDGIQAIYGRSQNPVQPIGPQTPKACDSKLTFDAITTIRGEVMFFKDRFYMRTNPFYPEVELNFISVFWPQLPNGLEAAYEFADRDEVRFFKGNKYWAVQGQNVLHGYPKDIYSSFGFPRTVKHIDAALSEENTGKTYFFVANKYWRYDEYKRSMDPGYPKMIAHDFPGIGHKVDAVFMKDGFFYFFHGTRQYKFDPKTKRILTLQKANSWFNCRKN
Procedure, shortened: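 Commercial enzyme diluted in Tris/CaCl2/NaCl/Brij-35 buffer. Enzyme (about 0.2 unit/mL) and DMSO inhibitor were preincubated 30 min at room temperature with ABD-F (added as 2 mM) in 25 mM HEPES-NaOH/5 mM CaCl2, pH 7.0. Thiopeptide substrate Ac-Pro-Leu-Gly-SCH(CH2CH(CH3)2)CO-Leu-Gly-OEt (1.25 mM stock) was then added for 3 h at 37 °C. Reaction quenched with 3% acetic acid. Fluorescence read at ex 360/em 530 nm.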

Neprilysin = molecular target: T4, Neprilysin (Rattus norvegicus, UniProt P07861); assay: Inhibitory activity against neutral endopeptidase (NEP)
T4 sequence (P07861 whole entry): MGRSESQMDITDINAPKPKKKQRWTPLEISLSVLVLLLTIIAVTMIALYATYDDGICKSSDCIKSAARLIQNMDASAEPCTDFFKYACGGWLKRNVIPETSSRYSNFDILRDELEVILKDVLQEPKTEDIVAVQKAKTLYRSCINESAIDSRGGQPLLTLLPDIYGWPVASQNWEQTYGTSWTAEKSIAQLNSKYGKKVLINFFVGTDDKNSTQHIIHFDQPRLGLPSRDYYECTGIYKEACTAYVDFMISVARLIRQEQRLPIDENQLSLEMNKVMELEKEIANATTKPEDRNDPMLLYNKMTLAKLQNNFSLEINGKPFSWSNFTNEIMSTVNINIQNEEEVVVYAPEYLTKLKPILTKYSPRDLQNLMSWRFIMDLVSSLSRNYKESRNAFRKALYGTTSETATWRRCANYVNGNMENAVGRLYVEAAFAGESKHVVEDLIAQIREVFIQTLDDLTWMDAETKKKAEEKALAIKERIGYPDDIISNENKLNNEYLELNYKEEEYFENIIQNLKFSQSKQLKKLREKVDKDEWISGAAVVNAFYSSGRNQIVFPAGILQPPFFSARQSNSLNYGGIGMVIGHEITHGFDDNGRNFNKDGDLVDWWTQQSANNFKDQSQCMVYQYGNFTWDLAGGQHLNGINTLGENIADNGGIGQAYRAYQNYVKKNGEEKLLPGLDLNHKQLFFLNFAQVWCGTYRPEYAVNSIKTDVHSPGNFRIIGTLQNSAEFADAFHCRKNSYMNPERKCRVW

[6] = molecular target: T1, Endothelin-converting enzyme 1; assay: Inhibitory activity against endothelin converting enzyme (ECE)

Cmax [1] [µM] | IC50 [2] [nM] | IC50 [3] [nM] | IC50 (Matrilysin) [nM] | IC50 [4] [nM] | IC50 (Stromelysin-1) [nM] | IC50 [5] [nM] | IC50 (Interstitial collagenase) [nM] | IC50 (Neprilysin) [nM] | IC50 [6] [nM] | Structure (SMILES)
252 | > 1000 | > 1000 | > 1000 | 61 | > 1000 | 10 | > 1000 | > 1000 |  | Cc1ccc(-c2ccc(S(=O)(=O)N[C@H](Cc3c[nH]c4ccccc34)C(=O)O)s2)cc1
204 | > 1000 |  | > 1000 | 23 | > 1000 |  | > 1000 | > 1000 | > 1000 | Cc1ccc(C#Cc2ccc(S(=O)(=O)N[C@H](Cc3c[nH]c4ccccc34)C(=O)O)s2)cc1 [S-3304]

Further lines, the compound ahead of its results:

Structure (SMILES) | Cmax [1] [µM] | IC50 [2] [nM] | IC50 [3] [nM] | IC50 (Matrilysin) [nM] | IC50 [4] [nM] | IC50 (Stromelysin-1) [nM] | IC50 [5] [nM] | IC50 (Interstitial collagenase) [nM] | IC50 (Neprilysin) [nM] | IC50 [6] [nM]
CSc1ccc(-n2nnc(-c3ccc(S(=O)(=O)N[C@@H](C(=O)O)C(C)C)cc3)n2)cc1 | 47.7 | > 1000 |  | > 1000 |  | > 1000 | 13 | > 1000 | > 1000 | > 1000
CSc1ccc(-c2ccc(S(=O)(=O)N[C@@H](C(=O)O)C(C)C)cc2)cc1 | 189 | > 1000 |  | > 1000 | 40 | > 1000 | 23 | > 1000 | > 1000 | > 1000
O=C(Nc1ccc(S(=O)(=O)N[C@H](Cc2c[nH]c3ccccc23)C(=O)O)cc1)c1ccc(Br)cc1 | 0.2 | > 1000 |  | > 1000 |  | > 1000 | 2.6 | > 1000 | > 1000 | > 1000
O=C(O)[C@@H](Cc1c[nH]c2ccccc12)NS(=O)(=O)c1ccc(-c2nnn(-c3ccccc3)n2)cc1 |  | > 1000 | > 1000 | > 1000 | 32 | > 1000 | 19 | > 1000 | > 1000 | 
